Source: ChEMBL document CHEMBL1255469, “In vitro activity of a new isothiazoloquinolone, ACH-702, against Mycobacterium tuberculosis and other mycobacteria” (2010)
≈ marks a conversion by molar mass, not a printed value.

Columns and labels:
[1] = tested on: Mycobacterium tuberculosis; assay: Antimicrobial activity against isoniazid and rifampin-resistant Mycobacterium tuberculosis clinical isolates after 7 days by broth microdilution assay; format: functional; settings: 168 h
In short: (§1)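 Alamar Blue broth microdilution in 7H9GC broth (Middlebrook 7H9 base, glycerol, Casitone, 10% OADC). Drug stock 1 mg/ml in 100% DMSO, diluted in broth to a final 0.03 to 8 μg/ml. M. tuberculosis H37Rv served as the susceptible-strain control. Isoniazid and rifampin resistance was assigned beforehand by the proportion method.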

[2] = tested on: Mycobacterium tuberculosis; assay: Antimicrobial activity against isoniazid or rifampin-resistant Mycobacterium tuberculosis clinical isolates after 7 days by broth microdilution assay; format: functional; settings: 168 h; in short: as §1

SMILES: COc1c(N2CC[C@@H](C(C)(C)N)C2)c(F)cc2c(=O)c3c(=O)[nH]sc3n(C3CC3)c12
- MIC50 [1]: 0.06 µg/mL (≈ 0.139 µM)
- MIC90 [1]: 0.12 µg/mL (≈ 0.277 µM)
- MIC50 [2]: 0.12 µg/mL (≈ 0.277 µM)
- MIC90 [2]: 0.12 µg/mL (≈ 0.277 µM)
